From ChEMBL document CHEMBL1144690, “Isolation of cytotoxic metabolites from targeted peruvian amazonian medicinal plants” (2008)
Values after ≈ are worked out from the molar mass of the structure shown. Active and inactive are the calls of the source. No cut-off for these calls is given here.

Tests used:
[1] = system: NCI-H460; experiment: Cytotoxicity against human H460 cells; assay type: functional
Method in brief: (§1)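 Cells in 96-well plates exposed to serial dilutions of test sample (maximum 62.5 µg/mL for crude extract and fractions) or solvent-dilution controls for 48 h at 37 °C. Growth measured colorimetrically by sulforhodamine B staining, with percent inhibition taken against controls. GI50 is the concentration giving 50% absorbance reduction versus solvent controls, obtained by linear regression.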

[2] = system: DU-145; experiment: Cytotoxicity against human DU145 cells; assay type: functional; method in brief: as §1
[3] = system: MCF7; experiment: Cytotoxicity against human MCF7 cells; assay type: functional; method in brief: as §1
[4] = system: M14; experiment: Cytotoxicity against human M14 cells; assay type: functional; method in brief: as §1
[5] = system: HT-29; experiment: Cytotoxicity against human HT29 cells; assay type: functional; method in brief: as §1
[6] = system: PC-3; experiment: Cytotoxicity against human PC3 cells; assay type: functional; method in brief: as §1
[7] = system: K562; experiment: Cytotoxicity against human K562 cells; assay type: functional; method in brief: as §1
[8] = system: Vero; experiment: Cytotoxicity against african green monkey Vero cells; assay type: functional; settings: Chlorocebus sabaeus; method in brief: as §1
[9] = system: Mycobacterium tuberculosis; experiment: Antimicrobial activity against Mycobacterium tuberculosis H37Rv at 25 ug/ml; assay type: functional, organism-based
[10] = system: ME-180; experiment: Cytotoxicity against human ME180 cells; assay type: functional; method in brief: as §1
[11] = system: Mycobacterium tuberculosis; experiment: Antimicrobial activity against Mycobacterium tuberculosis H37Rv; assay type: functional
Method in brief: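 Tetrazolium microplate assay (TEMA) run in vitro against the drug-sensitive M. tuberculosis H37Rv strain.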

SMILES	GI50 [1] [µg/mL]	GI50 [2] [µg/mL]	GI50 [3] [µg/mL]	GI50 [4] [µg/mL]	GI50 [5] [µg/mL]	GI50 [6] [µg/mL]	GI50 [7] [µg/mL]	GI50 [8] [µg/mL]	Activity [9]	GI50 [10] [µg/mL]	MIC [11] [µg/mL]
COc1cc(O)cc(O)c1C(=O)CCc1ccc2c(c1)OCO2	27.4 (≈ 86.6 µM)	22.4 (≈ 70.8 µM)	18.9 (≈ 59.8 µM)	23.4 (≈ 74 µM)	27.6 (≈ 87.3 µM)	24.5 (≈ 77.5 µM)	8.4 (≈ 26.6 µM)	28.4 (≈ 89.8 µM)	inactive	–	–
CCCCCCCCCCCCCC(=O)O[C@@H]1[C@@H](C)[C@@]2(O)[C@@H](C=C(CO)C[C@]3(O)C(=O)C(C)=C[C@@H]23)[C@@H]2C(C)(C)[C@]12OC(C)=O [PHORBOL MYRISTATE ACETATE]	–	–	–	–	–	–	0.00012	–	–	–	–
Cc1cc(O)c2c(c1)C(=O)c1ccc(O)c(O)c1C2=O	4.8 (≈ 17.8 µM)	7.9 (≈ 29.2 µM)	7.3 (≈ 27 µM)	13.6 (≈ 50.3 µM)	6.5 (≈ 24.1 µM)	8.7 (≈ 32.2 µM)	12.5 (≈ 46.3 µM)	–	inactive	13.2 (≈ 48.8 µM)	–
C=C(C)[C@@H]1CC[C@]2(C(=O)O)CC[C@]3(C)[C@H](CC[C@@H]4[C@@]5(C)CC[C@H](O)C(C)(C)[C@@H]5CC[C@]43C)[C@@H]12 [BETULINIC ACID]	29.7 (≈ 65 µM)	35.3 (≈ 77.3 µM)	> 62.5	32.6 (≈ 71.4 µM)	30.9 (≈ 67.7 µM)	31.3 (≈ 68.5 µM)	10.8 (≈ 23.6 µM)	30.6 (≈ 67 µM)	inactive	27.8 (≈ 60.9 µM)	–
Cc1cc(O)c2c(c1)C(=O)c1cccc(O)c1C2=O [CHRYSOPHANOL]	> 62.5	> 62.5	> 62.5	> 62.5	> 62.5	> 62.5	> 62.5	> 62.5	inactive	> 62.5	–
COc1ccc(CCC(=O)c2c(O)cc(O)cc2OC)cc1	44.7 (≈ 148 µM)	41.7 (≈ 138 µM)	22.9 (≈ 75.7 µM)	40.3 (≈ 133 µM)	35.5 (≈ 117 µM)	46.3 (≈ 153 µM)	7.4 (≈ 24.5 µM)	40.4 (≈ 134 µM)	inactive	–	–
C[C@]12C=C[C@@]3(CC[C@H]4[C@@](C)(CCC[C@@]4(C)C(=O)O)[C@@H]3CC1)C2 [MONOGINOIC ACID]	–	–	–	–	–	–	> 62.5	–	–	–	–
C/C=C1/CN2CC[C@@]34c5ccccc5N5/C=C6/[C@H]7C[C@@H]8N(CC[C@@]89c8ccccc8N(/C=C(/[C@H]1C[C@H]23)[C@H]54)[C@@H]69)C/C7=C/C [BISNORDIHYDROTOXIFERINE]	1.6 (≈ 2.89 µM)	4.5 (≈ 8.14 µM)	2 (≈ 3.62 µM)	1.6 (≈ 2.89 µM)	> 1	2.1 (≈ 3.8 µM)	< 1	2.7 (≈ 4.88 µM)	–	1.9 (≈ 3.44 µM)	12.5 (≈ 22.6 µM)
